Assay results taken from ChEMBL document CHEMBL1148848, “Discovery and preliminary evaluation of 5-(4-phenylbenzyl)oxazole-4-carboxamides as prostacyclin receptor antagonists” (Bioorg Med Chem Lett, 2007).

What was measured:
Prostacyclin receptor [1] = biological target: T1, Prostacyclin receptor (Homo sapiens, UniProt P43119); assay: Displacement of [3H]iloprost from IP receptor in human platelet membrane; assay type: cell membranes
Summary of the method: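 Filter binding with 0.01 μM [3H]-iloprost and 50 μg human platelet membranes. Incubated 1 h at room temperature in 20 mM Hepes, 5 mM MgCl2, pH 7.4, with or without compound. Compound serially diluted in DMSO, final DMSO 1–10%. Filtered, washed twice with PBS, counted by scintillation.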

Prostacyclin receptor [2] = biological target: T1, Prostacyclin receptor; assay: Antagonist activity at human IP receptor in HEL 92.1.7 cells assessed as inhibition of iloprost-induced cAMP production; assay type: functional, cell-based
Summary of the method: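 HEL 92.1.7 cells cultured in RPMI with 10% FBS, 10 mM Hepes, 1 mM sodium pyruvate, penicillin/streptomycin. 5000 cells preincubated 15 min at 37 °C with compound in 5 mM Hepes, 0.05% BSA buffer. Stimulated with 0.01 μM iloprost for 15 min at 37 °C. cAMP read by LANCE TR-FRET kit. Data normalized to max/min controls; IC50 from curve fit.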

[3] = Metabolic stability in human liver microsomes after 30 mins; assay type: ADME, Microsome; conditions: read-out: Stability
Summary of the method: (§1)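 Human or rat liver microsomes, […], incubated 30 min with compound; percent parent remaining.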

[4] = Metabolic stability in rat liver microsome after 30 mins; assay type: ADME; conditions: liver microsomes, read-out: Stability; summary of the method: as §1
Cytochrome P450 2C19 = Cytochrome P450 2C19 (Homo sapiens, UniProt P33261); assay: Inhibition of CYP2C19; assay type: ADME
[5] = Apparent permeability across Caco-2 cells; assay type: ADME, cell-based; conditions: human
hERG (KCNH2) = hERG (KCNH2) (Homo sapiens, UniProt Q12809); assay: Inhibition of hERG at 20 uM by rubidium efflux assay; assay type: toxicity
[6] = biological target: Prostaglandin E2 receptor EP4 subtype (Homo sapiens, UniProt P35408); assay: Inhibition of human recombinant EP4 receptor expressed in 293EBNA cells; assay type: cell-based
[7] = biological target: Prostaglandin E2 receptor EP2 subtype (Homo sapiens, UniProt P43116); assay: Inhibition of human recombinant EP2 receptor expressed in 293EBNA cells; assay type: cell-based
Cytochrome P450 2C9 = Cytochrome P450 2C9 (Homo sapiens, UniProt P11712); assay: Inhibition of CYP2C9; assay type: ADME
Cytochrome P450 3A4 = Cytochrome P450 3A4 (Homo sapiens, UniProt P08684); assay: Inhibition of CYP3A4; assay type: ADME
Cytochrome P450 2D6 = Cytochrome P450 2D6 (Homo sapiens, UniProt P10635); assay: Inhibition of CYP2D6; assay type: ADME
Cytochrome P450 1A2 = biological target: T2, Cytochrome P450 1A2 (Homo sapiens, UniProt P05177); assay: Inhibition of CYP1A2; assay type: ADME
T2 sequence (P05177 whole entry): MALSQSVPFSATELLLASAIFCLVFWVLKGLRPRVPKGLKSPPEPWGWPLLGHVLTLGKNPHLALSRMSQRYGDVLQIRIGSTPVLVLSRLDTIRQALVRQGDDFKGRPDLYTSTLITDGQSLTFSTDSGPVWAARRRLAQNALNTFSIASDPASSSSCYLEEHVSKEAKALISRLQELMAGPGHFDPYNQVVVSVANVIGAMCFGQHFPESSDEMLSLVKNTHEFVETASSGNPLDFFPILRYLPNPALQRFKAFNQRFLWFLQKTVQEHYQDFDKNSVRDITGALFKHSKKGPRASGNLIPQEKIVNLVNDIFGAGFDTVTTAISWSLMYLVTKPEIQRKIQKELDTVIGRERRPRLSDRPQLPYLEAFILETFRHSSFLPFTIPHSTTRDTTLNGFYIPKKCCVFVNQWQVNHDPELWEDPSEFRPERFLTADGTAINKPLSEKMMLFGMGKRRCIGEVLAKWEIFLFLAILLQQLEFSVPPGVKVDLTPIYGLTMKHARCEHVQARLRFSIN

T1 sequence (P43119 whole entry): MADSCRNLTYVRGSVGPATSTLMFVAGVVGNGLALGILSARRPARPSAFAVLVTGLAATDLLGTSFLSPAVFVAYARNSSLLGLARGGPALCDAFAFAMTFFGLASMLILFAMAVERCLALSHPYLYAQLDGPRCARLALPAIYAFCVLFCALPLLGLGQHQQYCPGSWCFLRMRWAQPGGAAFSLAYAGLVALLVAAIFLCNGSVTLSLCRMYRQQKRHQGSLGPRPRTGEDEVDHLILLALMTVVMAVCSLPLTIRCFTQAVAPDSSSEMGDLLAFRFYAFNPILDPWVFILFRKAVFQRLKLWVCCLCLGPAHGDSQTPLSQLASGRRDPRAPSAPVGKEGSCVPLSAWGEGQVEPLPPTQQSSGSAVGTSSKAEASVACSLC
Cytochrome P450 2C19, sequence (P33261 whole entry): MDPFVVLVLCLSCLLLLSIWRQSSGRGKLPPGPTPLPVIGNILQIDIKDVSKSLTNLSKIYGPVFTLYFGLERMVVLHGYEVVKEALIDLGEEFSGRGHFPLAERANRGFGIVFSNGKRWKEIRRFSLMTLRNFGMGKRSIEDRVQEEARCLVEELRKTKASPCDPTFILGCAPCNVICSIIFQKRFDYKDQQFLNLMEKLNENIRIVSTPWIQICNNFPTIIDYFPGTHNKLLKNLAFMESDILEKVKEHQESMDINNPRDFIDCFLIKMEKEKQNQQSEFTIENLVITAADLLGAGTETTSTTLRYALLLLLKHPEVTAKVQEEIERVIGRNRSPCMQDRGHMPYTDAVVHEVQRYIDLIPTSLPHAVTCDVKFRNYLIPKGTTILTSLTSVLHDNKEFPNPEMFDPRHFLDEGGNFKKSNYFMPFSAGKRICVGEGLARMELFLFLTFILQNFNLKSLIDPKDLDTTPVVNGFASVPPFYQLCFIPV
hERG (KCNH2), sequence (Q12809 whole entry): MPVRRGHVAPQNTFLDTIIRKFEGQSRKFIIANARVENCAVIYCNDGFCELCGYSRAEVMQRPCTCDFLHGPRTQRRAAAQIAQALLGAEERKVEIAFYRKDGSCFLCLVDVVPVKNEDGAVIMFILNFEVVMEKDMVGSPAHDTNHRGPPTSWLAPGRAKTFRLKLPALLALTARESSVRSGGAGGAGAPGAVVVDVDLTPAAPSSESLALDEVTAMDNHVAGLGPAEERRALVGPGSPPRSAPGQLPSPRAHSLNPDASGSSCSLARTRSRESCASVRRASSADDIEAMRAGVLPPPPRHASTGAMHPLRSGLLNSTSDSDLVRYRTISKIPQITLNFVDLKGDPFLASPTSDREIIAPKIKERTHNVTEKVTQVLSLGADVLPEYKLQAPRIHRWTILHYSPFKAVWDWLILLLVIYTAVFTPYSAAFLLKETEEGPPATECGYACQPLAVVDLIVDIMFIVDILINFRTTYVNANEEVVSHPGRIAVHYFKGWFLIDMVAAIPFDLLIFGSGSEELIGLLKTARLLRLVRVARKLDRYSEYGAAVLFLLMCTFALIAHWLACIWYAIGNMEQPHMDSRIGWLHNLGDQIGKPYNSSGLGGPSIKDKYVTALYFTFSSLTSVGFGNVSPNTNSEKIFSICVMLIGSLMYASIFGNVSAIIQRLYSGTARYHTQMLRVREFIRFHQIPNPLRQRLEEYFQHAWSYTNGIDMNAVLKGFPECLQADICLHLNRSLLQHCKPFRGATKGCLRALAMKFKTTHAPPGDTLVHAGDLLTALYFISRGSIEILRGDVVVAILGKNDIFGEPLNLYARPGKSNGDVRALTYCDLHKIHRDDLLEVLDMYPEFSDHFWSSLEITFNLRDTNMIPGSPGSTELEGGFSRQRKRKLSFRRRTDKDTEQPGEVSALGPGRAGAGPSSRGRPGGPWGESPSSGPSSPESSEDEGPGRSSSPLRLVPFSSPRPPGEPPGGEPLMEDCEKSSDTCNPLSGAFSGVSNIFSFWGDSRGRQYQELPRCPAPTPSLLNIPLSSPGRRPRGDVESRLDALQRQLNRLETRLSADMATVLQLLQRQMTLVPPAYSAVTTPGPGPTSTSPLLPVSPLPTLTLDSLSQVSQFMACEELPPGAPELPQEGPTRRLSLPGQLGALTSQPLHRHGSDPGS
Cytochrome P450 3A4, sequence (P08684 whole entry): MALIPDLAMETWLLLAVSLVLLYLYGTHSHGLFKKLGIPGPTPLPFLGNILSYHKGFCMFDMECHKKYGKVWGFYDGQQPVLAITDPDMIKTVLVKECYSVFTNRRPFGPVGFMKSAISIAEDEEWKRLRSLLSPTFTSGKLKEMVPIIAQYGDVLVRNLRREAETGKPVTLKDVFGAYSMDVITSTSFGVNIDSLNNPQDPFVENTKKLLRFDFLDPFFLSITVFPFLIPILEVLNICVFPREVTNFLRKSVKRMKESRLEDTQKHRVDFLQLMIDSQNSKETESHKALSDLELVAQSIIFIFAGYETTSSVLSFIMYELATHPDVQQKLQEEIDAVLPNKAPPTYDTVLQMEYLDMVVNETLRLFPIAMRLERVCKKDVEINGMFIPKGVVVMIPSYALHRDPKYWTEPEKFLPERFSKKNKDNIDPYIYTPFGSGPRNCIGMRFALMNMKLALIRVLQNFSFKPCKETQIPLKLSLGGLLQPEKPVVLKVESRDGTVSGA
Prostaglandin E2 receptor EP2 subtype, sequence (P43116 whole entry): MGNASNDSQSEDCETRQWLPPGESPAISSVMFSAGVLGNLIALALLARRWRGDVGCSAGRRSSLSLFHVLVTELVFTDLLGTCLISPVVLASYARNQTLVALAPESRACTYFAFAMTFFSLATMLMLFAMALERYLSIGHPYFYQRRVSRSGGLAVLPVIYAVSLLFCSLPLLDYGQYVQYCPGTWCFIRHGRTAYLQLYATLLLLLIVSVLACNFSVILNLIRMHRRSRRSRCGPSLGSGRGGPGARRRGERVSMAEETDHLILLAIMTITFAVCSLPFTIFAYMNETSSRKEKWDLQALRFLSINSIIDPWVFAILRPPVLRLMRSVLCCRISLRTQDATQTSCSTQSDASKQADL
Cytochrome P450 2C9, sequence (P11712 whole entry): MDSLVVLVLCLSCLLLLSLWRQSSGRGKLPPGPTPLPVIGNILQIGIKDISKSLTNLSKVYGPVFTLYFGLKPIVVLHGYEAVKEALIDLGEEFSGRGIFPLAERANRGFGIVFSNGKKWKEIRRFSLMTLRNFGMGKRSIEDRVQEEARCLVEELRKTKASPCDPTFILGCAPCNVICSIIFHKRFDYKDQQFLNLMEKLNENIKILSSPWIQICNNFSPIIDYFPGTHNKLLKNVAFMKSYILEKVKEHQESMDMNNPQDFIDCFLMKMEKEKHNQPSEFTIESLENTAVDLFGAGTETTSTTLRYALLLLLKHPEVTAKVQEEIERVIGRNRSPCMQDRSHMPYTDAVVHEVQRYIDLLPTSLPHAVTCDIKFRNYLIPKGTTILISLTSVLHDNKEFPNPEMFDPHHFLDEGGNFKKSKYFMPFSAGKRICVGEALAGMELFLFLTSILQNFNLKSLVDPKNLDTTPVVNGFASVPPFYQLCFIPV
Cytochrome P450 2D6, sequence (P10635 whole entry): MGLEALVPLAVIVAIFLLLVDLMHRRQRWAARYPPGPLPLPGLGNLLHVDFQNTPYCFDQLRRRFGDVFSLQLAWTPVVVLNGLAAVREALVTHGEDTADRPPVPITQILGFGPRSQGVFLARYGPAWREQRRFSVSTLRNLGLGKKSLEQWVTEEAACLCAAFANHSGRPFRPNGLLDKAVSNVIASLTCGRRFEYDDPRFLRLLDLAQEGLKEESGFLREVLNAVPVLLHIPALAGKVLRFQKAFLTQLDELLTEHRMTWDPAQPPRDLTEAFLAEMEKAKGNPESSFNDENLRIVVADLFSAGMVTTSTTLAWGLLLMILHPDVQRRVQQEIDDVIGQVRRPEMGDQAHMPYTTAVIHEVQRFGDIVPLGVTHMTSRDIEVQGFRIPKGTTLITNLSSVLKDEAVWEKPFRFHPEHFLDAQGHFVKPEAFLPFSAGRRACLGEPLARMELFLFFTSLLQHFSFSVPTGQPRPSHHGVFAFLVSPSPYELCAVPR
Prostaglandin E2 receptor EP4 subtype, sequence (P35408 whole entry): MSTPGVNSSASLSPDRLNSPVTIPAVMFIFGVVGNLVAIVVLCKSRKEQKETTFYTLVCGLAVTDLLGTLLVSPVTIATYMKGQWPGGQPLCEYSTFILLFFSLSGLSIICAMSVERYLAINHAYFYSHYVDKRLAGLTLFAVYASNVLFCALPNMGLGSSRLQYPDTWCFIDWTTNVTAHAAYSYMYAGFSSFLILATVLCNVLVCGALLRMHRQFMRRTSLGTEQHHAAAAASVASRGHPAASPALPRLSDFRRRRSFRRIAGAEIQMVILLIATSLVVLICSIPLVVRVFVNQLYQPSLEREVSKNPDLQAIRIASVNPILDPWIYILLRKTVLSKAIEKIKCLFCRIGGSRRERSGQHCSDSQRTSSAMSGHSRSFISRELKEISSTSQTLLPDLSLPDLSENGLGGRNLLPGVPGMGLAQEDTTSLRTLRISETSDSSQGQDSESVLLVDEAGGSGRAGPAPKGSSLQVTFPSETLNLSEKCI

| IC50 (Prostacyclin receptor [1]) [nM] | IC50 (Prostacyclin receptor [2]) [nM] | SMILES | further results |
| --- | --- | --- | --- |
| 1230 | 278 | CC(=O)Nc1cccc(-c2ccc(Cc3ocnc3C(=O)NC(C)c3ccccc3)cc2)c1 (racemic) | – |
| 53 | 51 | CC(=O)Nc1cccc(-c2ccc(Cc3ocnc3C(=O)NC[C@H](C)c3ccccc3)cc2)c1 | remaining at 0.5 h [3]: 12%; remaining at 0.5 h [4]: 11% |
| 7160 | 2130 | CC(=O)Nc1cccc(-c2ccc(Cc3ocnc3C(=O)N(C)CCc3ccccc3)cc2)c1 | – |
| 77 | – | CC(=O)Nc1cccc(-c2ccc(Cc3ocnc3C(=O)NCC(C)c3ccccc3)cc2)c1 (racemic) | – |
| 12200 | 3310 | CNC(=O)c1ncoc1Cc1ccc(-c2cccc(NC(C)=O)c2)cc1 | – |
| 3480 | 828 | CC(=O)Nc1cccc(-c2ccc(Cc3ocnc3C(=O)Nc3ccccc3)cc2)c1 | – |
| 34100 | 3310 | CC(=O)Nc1cccc(-c2ccc(Cc3ocnc3C(=O)NCCN(C)C)cc2)c1 | – |
| 4200 | 831 | CC(=O)Nc1cccc(-c2ccc(Cc3ocnc3C(=O)N[C@H](Cc3ccccc3)C(=O)O)cc2)c1 | – |
| 4950 | 741 | CC(=O)Nc1cccc(-c2ccc(Cc3ocnc3C(=O)NCCc3cccnc3)cc2)c1 | – |
| 721 | 138 | CC(=O)Nc1cccc(-c2ccc(Cc3ocnc3C(=O)NCCc3ccccc3)cc2)c1 | – |
| 331 | 358 | CC(=O)Nc1cccc(-c2ccc(Cc3ocnc3C(=O)N[C@H]3C[C@@H]3c3ccccc3)cc2)c1 | – |
| 916 | 296 | CC(=O)Nc1cccc(-c2ccc(Cc3ocnc3C(=O)NC[C@@H](C)c3ccccc3)cc2)c1 | – |
| 4710 | 476 | CC(=O)Nc1cccc(-c2ccc(Cc3ocnc3C(=O)NCCc3ccncc3)cc2)c1 | – |
| 12400 | 3580 | CC(=O)Nc1cccc(-c2ccc(Cc3ocnc3C(=O)N(C)C)cc2)c1 | – |
| 7600 | 1010 | CC(=O)Nc1cccc(-c2ccc(Cc3ocnc3C(=O)NCCc3ccccn3)cc2)c1 | – |
| 561 | 66 | CC(=O)Nc1cccc(-c2ccc(Cc3ocnc3C(=O)NCc3ccccc3)cc2)c1 | remaining at 0.5 h [3]: 63%; remaining at 0.5 h [4]: 33% |
| 476 | 16 | CC(=O)Nc1cccc(-c2ccc(Cc3ocnc3C(=O)N[C@@H](Cc3ccccc3)C(=O)O)cc2)c1 | IC50 (Cytochrome P450 2C19): > 20000 nM; Papp [5]: 5.5 ×10⁻⁶ cm/s; inhibition at 20 µM (hERG (KCNH2)): 5%; IC50 [6]: 24000 nM; IC50 [7]: 32000 nM; IC50 (Cytochrome P450 2C9): 5100 nM; remaining at 0.5 h [3]: 100%; remaining at 0.5 h [4]: 91%; IC50 (Cytochrome P450 3A4): > 20000 nM; IC50 (Cytochrome P450 2D6): > 20000 nM; IC50 (Cytochrome P450 1A2): > 20000 nM |
